High-throughput results from PubChem BioAssay.
Shown are actives, neighbours in structure and some others; about 3.4% of the full set was active somewhere.
Arrestin-AP2 inh: inhibitors of human beta-arrestin and AP2 interaction. AID 504490. FITC-arrestin peptide / GST-AP2 beads, flow cytometry; AP2 beta2 appendage carries R879A mutation. inhibition, % at 10 µM. 340,000 compounds, 0.31% hits;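 active means inhibition above a set limit, near 3 SD of compounds lacking own fluorescence, cut at about 54% in these data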;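 further: plate controls were DMSO wells for no effect and 5 µM unlabelled arrestin peptide for full effect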
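System: GST-tagged AP2 beta2-adaptin appendage (R879A) on 4 µm glutathione beads / Reagent: FITC-arrestin peptide, 50 nM / Detection: HyperCyt-sampled flow cytometry, FL1 channel, ex 488/em 535 nm / Timing: 12 min plus 1 h, RT / Buffer or medium: PBS plus Tween 20 (0.05%) and BSA (0.1%)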
A3A deaminase: blocks human APOBEC3A ssDNA deamination. recombinant A3A, FAM/TAMRA ssDNA deamination fluorescence. inhibition, % at 20 µM. P31941. 330,000 compounds, 0.41% hits;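 active means at least 40% inhibition at 20 µM here, with at most 30% in a related deaminase screen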;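 further: plate controls were A3A with DMSO for no effect and wells lacking A3A enzyme for full effect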
Target sequence (P31941 whole entry, looked up): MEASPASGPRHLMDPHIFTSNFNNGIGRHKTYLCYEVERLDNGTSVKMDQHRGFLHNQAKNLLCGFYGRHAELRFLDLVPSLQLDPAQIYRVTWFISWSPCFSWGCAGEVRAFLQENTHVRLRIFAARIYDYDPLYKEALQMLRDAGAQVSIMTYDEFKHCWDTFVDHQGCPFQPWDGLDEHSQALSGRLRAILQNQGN
AHR activator: activates the human aryl hydrocarbon receptor; activation, % at 5 µM; AHR-responsive luciferase reporter cells, luminescence; 320,000 compounds, 2.5% hits; in the data active means activation above about 47%;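 further: 0% = vehicle wells and 100% = reference agonist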
UCH37 inh: blocks the human deubiquitinase UCH37 | purified proteasome/UCH37, Ub-AMC cleavage fluorescence | inhibition, % (test concentration not listed) | 330,000 compounds, 0.33% hits | AID 588478;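 active means mean inhibition over replicate wells above about 20%, limit read from the data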;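 further: 0% = compound-free wells with enzyme and 100% = wells lacking proteasome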
Target sequence (Q9Y5K5 whole entry, looked up): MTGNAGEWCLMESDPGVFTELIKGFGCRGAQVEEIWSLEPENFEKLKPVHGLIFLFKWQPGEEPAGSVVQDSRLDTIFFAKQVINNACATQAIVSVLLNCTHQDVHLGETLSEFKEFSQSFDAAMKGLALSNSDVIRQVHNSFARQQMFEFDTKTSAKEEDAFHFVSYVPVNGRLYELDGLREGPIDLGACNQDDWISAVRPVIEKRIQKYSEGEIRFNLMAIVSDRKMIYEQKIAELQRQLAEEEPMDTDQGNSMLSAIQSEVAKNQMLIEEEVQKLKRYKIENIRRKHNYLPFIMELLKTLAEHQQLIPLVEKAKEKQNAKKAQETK
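Assay system: Proteasome-bound UCH37. Buffer or medium: pH 7.4 Tris-HCl (50 mM) with ovalbumin, ATP-MgCl2, DTT. Incubation: 30 min preincubation with enzyme, 25 min cleavage at room temperature. Measured by: fluorescence, ex 355 nm, em 460 nm. Read-out basis: percent inhibition. Control set: wells without proteasome as full block, compound-free enzyme plus substrate as uninhibited.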
A3G deaminase: inhibitors of human APOBEC3G DNA deaminase | AID 493012 | Q9HC16 | inhibition, % at 20 µM | recombinant A3G, ssDNA deamination FAM/TAMRA fluorescence | 330,000 compounds, 0.28% hits;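 active means inhibition of at least 40% at 20 µM, with no more than 30% in the related APOBEC3A deaminase screen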;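 further: plate controls were DMSO wells with A3G for no effect and wells lacking A3G enzyme for full effect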
PolyA inhibitor: inhibitors of polyadenylation in S. cerevisiae. AID 1875. S. cerevisiae SKY197-pL101 polyadenylation reporter, beta-gal luminescence; efflux-impaired pdr1/pdr3 knockout yeast; score 100 = 6 SD above DMSO. activity score, % at 12 µM. 300,000 compounds, 0.02% hits;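 active means lowest replicate activity score at least 50, where 100 means six control SD above control mean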;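 further: yeast exposed to compound for 9 h at 30 °C; higher score means more reporter readthrough which indicates perturbed polyadenylation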
An asterisk follows results filed as active; i = inactive; x = no result given.

SMILES	Arrestin-AP2 inh	A3A deaminase	AHR activator	UCH37 inh	A3G deaminase	PolyA inhibitor
Cc1nn(-c2ccccc2)c(N)c1C(O)(C(F)(F)F)C(F)(F)F	4	0	2	1	-9	-9
Cc1cc(C)[n+]2[nH]c(N)c(N=Nc3ccccc3)c2n1	16	2	70*	14	9	-1
C=CCS/C(N)=N\N=C\c1c(O)ccc2ccccc12	-1	0	56*	x	-5	-26
O=S(=O)(N=Cc1ccccc1O)c1cccs1	x	x	x	-2	x	x
CC(CC(=O)NC1CCCC1)=NNC(=O)Cc1cccs1	x	x	x	3	x	x
CCOc1ccccc1Nc1nc(-c2sc(NC(=O)c3ccc([N+](=O)[O-])cc3)nc2C)cs1	x	3	30	x	-6	1
COc1ccc(Cl)cc1NC(=O)C1COc2ccccc2O1 (configuration not stated)	-12	-9	32	3	-5	-31
COc1ccc(NC(=O)c2oc3ccccc3c2C)cn1	2	-2	51*	2	0	-28
CCOC(=O)c1c(NC(=O)CCCC(=O)O)sc2c1CCC2	8	0	1	x	-1	-6
Cc1ccc(NCCC(=O)c2cccs2)cc1C	18	1	48*	-1	-4	-2
CCCC1Cc2c(sc3nc(SC)nc(N)c23)CO1 (configuration not stated)	4	-2	11	3	-2	x
Cc1ccn2c(NCc3ccc4c(c3)OCO4)c(-c3ccc(O)cc3)nc2c1	17	0	66*	-147	-4	-8
COc1cc(/C=N/NC(N)=S)cc(Br)c1OCc1ccccc1F	0	-1	54*	x	-6	-21
CC(C)c1nnc(NC(=O)COc2ccc3c(c2)OCO3)s1	-5	-2	38	4	-15	-3
N=C1/C(=C\c2ccc(-c3cccc(Cl)c3)o2)C(=O)N=C2SC=C(c3ccccc3)N12	10	2	49*	7	-8	6
C=CCn1c(CNc2ccc(C)cc2)nnc1SCC(=O)NN=Cc1ccc(O)cc1O	x	x	x	10	x	x
O=C(CSC1=Nc2ccccc2C2CC=NN12)NCc1ccco1 (configuration not stated)	-2	6	66*	6	4	x
N#Cc1cc(-c2ccccc2)oc1NC(=O)c1ccccc1	0	-5	16	6	-8	-5
Cc1cc2cc3c(cc2nc1SCC(=O)Nc1nc(C)c(C)s1)OCO3	-9	0	92*	1	-9	15
O=C(/C=C/c1cccc(F)c1)Nc1ccc(S(=O)(=O)Nc2ncccn2)cc1	8	30	54*	5	2	-9
CN1CCN(CCC(=O)NN=Cc2cc3c(cc2[N+](=O)[O-])OCO3)CC1	x	x	x	5	x	x
N#Cc1cccnc1Nc1ccc(Cl)cc1	6	-2	55*	-2	-5	-17
Cc1cccc(C(=O)NNC(=O)c2cc3cc4ccccc4nc3s2)c1	-6	-6	74*	-3	-8	2
O=C(O)c1ccccc1-c1ccc(C=c2sc3nc4cc(Br)cnc4n3c2=O)o1	x	x	x	43*	x	x
CSc1ccccc1NC(=O)c1cnc2scc(C)n2c1=O	-8	0	65*	8	-2	-9
SMILES	Arrestin-AP2 inh	A3A deaminase	AHR activator	UCH37 inh	A3G deaminase	PolyA inhibitor
CCOC(=O)NN=Cc1ccc(N2CCOCC2)s1	x	x	x	-4	x	x
CCOc1ccccc1C=NNc1ccnc(=O)[nH]1	x	x	x	6	x	x
CON=C/C=C1/N(C)c2ccccc2C1(C)C	x	x	x	10	x	x
c1ccc(Nc2nc(NCC3CCCO3)c3ccccc3n2)cc1 (configuration not stated)	1	0	12	-53	-9	-12
CC(C)(C)c1ccc(C=NNC(=O)c2ccccn2)cc1	x	x	x	6	x	x
N#Cc1ccc(C(=O)NN=Cc2cn(CC(=O)O)c3ccccc23)c(F)c1	x	x	x	13	x	x
Cc1nc(Nc2ccc(Cl)cc2)c2oc3ccccc3c2n1	5	-1	78*	-121	-4	-31
COc1ccc(C(C)=NNC(=O)c2sccc2-n2cccc2)cc1	x	x	x	-22	x	x
Fc1cc2ncn(Cc3ccccc3)c2cc1F	4	-1	0	25*	-10	0
Cn1cc(-c2nnc(-c3ccccc3)o2)c2ccccc21	22	-2	49*	-68	-3	-16
Cc1ccsc1/C=N/N=C/c1sccc1C	4	-2	70*	x	2	5
COc1ccc(C(=O)Nc2nc3ccccc3[nH]2)cc1	-2	-2	50*	2	-7	23
N#CC1(C#N)C2=C(CCCC2)NC(c2ccccc2)C1(C#N)C#N (configuration not stated)	x	1	9	x	-3	159*
CS(=O)(=O)Oc1ccc(Br)c2cccnc12	-9	-4	3	3	-4	-8
Cc1c(C(=O)Nc2ccc(F)cc2)c2ccccn2c1CCc1ccncc1	22	-4	90*	-108	-5	-2
COc1ccccc1NC(=O)CSc1ccc2nnc(-c3cccnc3)n2n1	2	2	79*	5	7	-14
CCCCC(=O)NN=Cc1ccc(Sc2cccc3cccnc23)o1	x	x	x	1	x	x
CN1CCN(C(=O)c2cc3ccccc3[nH]2)CC1	14	-3	18	2	0	-11
Cc1cc(N)n2ncc(-c3ccc(Cl)cc3)c2n1	25	-5	69*	-78	1	-12
COc1ccc(/C=N/OCC(=O)NCc2cccs2)c(OC)c1	13	-1	48*	x	-2	15
O=[N+]([O-])c1cccc(/C=N/Nc2nc(C(Cl)(Cl)Cl)nc3ccccc23)c1	6	6	54*	x	-5	0
COc1ccccc1C=NNC(=O)CN(C1=NS(=O)(=O)c2ccccc21)c1ccccc1	x	x	x	-1	x	x
COCc1c(C#N)c(NCCc2ccc(F)cc2)nc(C)c1[N+](=O)[O-]	4	-6	76*	3	-6	-10
COc1ccc(C#Cc2c(-c3ccsc3)oc3ccc(N4CCOCC4)cc23)cc1	-2	1	70*	-394	3	-8
Cc1ccc(-c2n[nH]c(=S)n2N=C/C=C/c2ccccc2[N+](=O)[O-])cc1	x	x	x	7	x	x
SMILES	Arrestin-AP2 inh	A3A deaminase	AHR activator	UCH37 inh	A3G deaminase	PolyA inhibitor
O=C(Cn1cnc([N+](=O)[O-])n1)NN=Cc1ccccc1O	x	x	x	-2	x	x
COc1ccc(C2c3c(ccc4ccccc34)Oc3ncn4nc(CON=Cc5ccccc5)nc4c32)cc1 (configuration not stated)	x	x	x	2	x	x
CNC(=S)NN=C(C)c1ccccc1	x	x	x	6	x	x
COC(=O)C/C=C/[C@@H](C)[C@@H](C=NOC[C@H]1O[C@H](c2ccccc2)C=C[C@@H]1Oc1ccc(OC)cc1)OC	x	x	x	3	x	x
CCN(N=Cc1ccc(Cl)cc1)c1cc(=O)n(C)c(=O)[nH]1	x	x	x	15	x	x
O=C1C(c2ccnc3ccccc23)=C(O)c2ccccc21	3	2	54*	6	-2	0
